Source: PubChem
Hits are enriched below; roughly 2.3% of the tested compounds scored in any of these assays.
TAAR1 antagonist: antagonists of human TAAR1. Q96RJ0. CHO RD-HGA16 TAAR1, Fluo-8 calcium fluorescence, antagonist. inhibition, % at 3 µM. 1.5% of 360,000 active. AID 624466;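 active = inhibition above a per-plate cutoff, the mean inhibition of test compounds on that plate plus 3 SD, cut at about 49% in these data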;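 note: 0% = DMSO plus EC80 beta-PEA response and 100% = DMSO alone without agonist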
Target sequence (Q96RJ0 whole entry, looked up): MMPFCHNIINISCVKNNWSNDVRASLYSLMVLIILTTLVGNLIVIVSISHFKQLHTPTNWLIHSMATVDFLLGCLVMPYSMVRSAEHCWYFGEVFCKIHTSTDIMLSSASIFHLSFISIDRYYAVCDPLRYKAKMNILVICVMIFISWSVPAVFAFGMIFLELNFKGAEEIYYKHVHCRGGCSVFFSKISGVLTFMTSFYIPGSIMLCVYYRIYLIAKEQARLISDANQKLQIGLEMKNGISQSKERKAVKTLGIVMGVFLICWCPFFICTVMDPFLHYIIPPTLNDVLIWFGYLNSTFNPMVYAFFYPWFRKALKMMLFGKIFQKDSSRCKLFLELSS
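Material: RD-HGA16 CHO cells with stable hTAAR1 and Gα16; Dosing: single nominal final test compound concentration of 3 µM; Schedule: seeding 17-24 h prior, 75-min 37 °C, 30-min RT dye loading; Detection: kinetic Fluo-8 calcium fluorescence measurement; Measure: % inhibition from peak post-agonist over basal fluorescence ratio; Benchmarks: vehicle and agonist controls.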
TAAR1 agonist: human TAAR1 agonism | Q96RJ0 | CHO RD-HGA16 TAAR1, Fluo-8 calcium fluorescence; vehicle wells 0%, saturating PEA agonist 100% | activation, % at 3 µM | 0.99% of 360,000 active | AID 624467;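 active = activation above the mean activation of all test compounds in the run plus 3 SD, cut at about 38% in these data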
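System: CHO-derived RD-HGA16 cells with stable Gα16 and human TAAR1. Times: 17-24 h plating, Fluo-8 75 min 37 °C, 30 min RT. Measured by: calcium-sensitive Fluo-8 signal, excitation 470-495, emission 515-575 nm. Read-out basis: % activation relative to PEA EC100 response. Control set: DMSO and PEA EC100. Repeats: no replicates (n 1).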
OXTR potentiate: potentiators of human oxytocin receptor; CHO-OTR cells, Fluo-8 calcium fluorescence, potentiator mode; 0% = oxytocin EC15, 100% = EC100; activation, % at 3 µM; 0.061% of 320,000 active; AID 2445;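 active = activation above that plate's cutoff, the mean activation of tested compounds plus 3 SD, cut at about 6.6% in these data, passing the limit was not always enough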;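 note: 100% uses oxytocin at 75 nM as the full agonist control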
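System: human OTR in CHO cells / Also added: sub-maximal oxytocin, roughly EC15 / Control set: EC15 oxytocin low, 75 nM oxytocin high / Schedule: 6 min compound pre-incubation at room temperature, 100 s kinetic read / Compound: single-point 3.0 µM / Replication: singlicate / Technique: Fluo-8 calcium dye fluorescence / Read-out basis: % activation of max/min ratio relative to oxytocin controls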
OXTR agonist: activates the human oxytocin receptor; P30559; CHO-OTR cells, Fluo-8 calcium fluorescence; normalized: DMSO 0%, oxytocin 100%; activation, % at 3 µM; 0.32% of 320,000 active;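 active = activation above the mean of all tested compounds plus 3 SD, cutoff set per screening run, cut at about 20% in these data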;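 note: peak over basal fluorescence ratio from a 100 s FLIPR kinetic read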
V1R ag counter: V1a receptor agonism, counter-screen for OXTR agonists; P37288; CHO-V1R cells, Fluo-8 calcium fluorescence, agonist mode; 0% DMSO, 100% 3 nM vasopressin; activation, % at 3 µM; 0.25% of 320,000 active; AID 2797;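 active = activation above the mean activation of all tested compounds plus 3 SD, per screening run, cut at about 20% in these data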;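 note: signal is peak over basal fluorescence ratio across a 100 second FLIPR read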
nonsel antag count: counter-screen for TAAR1 antagonists: nonselective antagonists | shares compounds with TAAR1 antagonist | counterscreen cell line, calcium fluorescence, antagonist mode | inhibition, % at 3 µM | 77% of 2,400 active; in the data active = inhibition above about 22%;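 note: CHO-Ga16 host cells stimulated with ATP at an EC80 level; 0% = agonist EC80 plus vehicle and 100% = vehicle without agonist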
TAAR1 ant conf: confirmation of human TAAR1 antagonists; inhibition, % at 3 µM; TAAR1-expressing cells, fluorescence antagonist read-out; 40% of 2,400 active; shares compounds with TAAR1 antagonist; in the data active = inhibition above about 49%;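 note: CHO-Ga16 host cells challenged with agonist PEA near its EC80; 0% = agonist at EC80 plus vehicle and 100% = vehicle with no agonist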
Ga16 nonsel ag: nonselective Ga16 agonism, counter-screen; AID 651953; Ga16-expressing cells, calcium fluorescence, agonist counterscreen; shares compounds with TAAR1 antagonist; 18% of 2,400 active; activation, % at 3 µM; in the data active = activation above about 12%;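 note: 0% = vehicle wells and 100% = saturating stimulus response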
TAAR1 ag count: counter-screen for human TAAR1 antagonists: TAAR1 agonists | shares compounds with TAAR1 antagonist | hTAAR1 cell line, fluorescence activation, agonist mode | AID 651955 | activation, % at 3 µM | 2% of 2,400 active; in the data active = activation above about 37%;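 note: CHO cells stably expressing TAAR1 with calcium dye readout; 0% = DMSO vehicle and 100% = full agonist response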
* hit, by the source's call; nt = no result given.

SMILES | TAAR1 antagonist | TAAR1 agonist | OXTR potentiate | OXTR agonist | V1R ag counter | nonsel antag count | TAAR1 ant conf | Ga16 nonsel ag | TAAR1 ag count
COc1ccc(CNC(=O)C[C@H]2C(=O)N(CCc3ccccc3)C[C@@H]2Cc2ccccc2)cc1 | 56* | 19 | -15 | 2 | 0 | 18 | 29 | 7 | 3
CCOC(=O)N1CCN(C(=O)c2cccc(N3C(=O)NC4CC3(C)Oc3ccc(Cl)cc34)c2)CC1 (stereo not drawn) | 4 | 2 | -5 | 0 | 1 | nt | nt | nt | nt
O=C(C[C@@H]1C/C=C/CC[C@@H](Cc2ccc(F)cc2)C(=O)O[C@@H](c2ccccc2)CNC1=O)NCCO | 66* | 16 | -7 | 0 | 0 | 26* | 49* | 6 | 6
Cc1ccc(-c2cc(C(=O)Nc3c(C)n(C)n(-c4ccccc4)c3=O)c3ccccc3n2)cc1 | 49* | 10 | 0 | -1 | -1 | 30* | 40 | 6 | 3
N#Cc1ccc(C(C(=O)NC2CCCCC2)n2c(=O)c(-c3ccccc3)nc3ccccc32)cc1 (stereo not drawn) | -30 | 0 | nt | nt | nt | nt | nt | nt | nt
COc1ccc(-c2cc(C(=O)N3CCN(c4ncccn4)CC3)c3ccccc3n2)c(OC)c1 | 74* | 16 | 0 | -2 | 0 | 31* | 54* | 8 | 9
COc1ccccc1N1CCN(Cc2nc(N)nc(Nc3ccc(C)cc3)n2)CC1 | 8 | 11 | -15 | -2 | 0 | nt | nt | nt | nt
CCCCc1c(O)nc(SCC(=O)Nc2ccc(OC)cc2)n(-c2ccc(C)c(C)c2)c1=O | -13 | 0 | nt | nt | nt | nt | nt | nt | nt
O=C(Cn1ccc2cc(S(=O)(=O)N3CCCC3)ccc21)NCCc1ccccc1 | -10 | 31 | -19 | 1 | 1 | nt | nt | nt | nt
CC(C)C(=O)N1CCN(c2ccccc2NC(=S)NC(=O)/C=C/c2ccco2)CC1 | 51* | 6 | -4 | -2 | -1 | 19 | 46 | 4 | 13
CC(C)(C)OC(=O)C[C@@H]1C/C=C\C[C@H](CC(=O)N(CCO)Cc2ccccc2)C(=O)NC[C@@H](c2ccccc2)OC1=O | 12 | 7 | -3 | -2 | -1 | nt | nt | nt | nt
COc1ccc(S(=O)(=O)N2CCOCC2)cc1NC(=O)C1COc2ccccc2O1 (stereo not drawn) | 59* | 11 | -2 | 0 | 1 | 26* | 38 | 6 | 4
CCOc1ccccc1N1CCN(C(=O)c2cc(-c3cc(OC)ccc3OC)nc3ccccc23)CC1 | 73* | 4 | -9 | 0 | 2 | 21 | 43 | 6 | 4
O=C(NCc1ccccc1)[C@@H]1CCCN1C(=O)[C@H]1CCCN1C(=O)c1c(F)cccc1F | -11 | 1 | nt | nt | nt | nt | nt | nt | nt
CCN=C(Nc1cccc(F)c1)SC1CC(=O)N(c2ccc(OC)cc2)C1=O (stereo not drawn) | 72* | 15 | -6 | 2 | 2 | 34* | 55* | 7 | 6
COc1cc(/C=N/NC(=O)c2cccnc2)ccc1OS(=O)(=O)c1cc(C)ccc1C | 64* | 25 | -13 | 3 | 2 | 32* | 57* | 14* | 12
COc1cccc(C(=O)Nc2ccccc2)c1 | -7 | 15 | -4 | -2 | 0 | nt | nt | nt | nt
CCc1nc2ccc(C(=O)Nc3ccc(NC(C)=O)cc3)cn2c1N(C)CCC(C)C | 30 | 17 | nt | nt | nt | nt | nt | nt | nt
COc1ccc2oc(C(=O)NC3(C)CCS(=O)(=O)C3)c(C)c2c1 (stereo not drawn) | -3 | 1 | 0 | -1 | -1 | nt | nt | nt | nt
CCN1/C(=C/C(C)=O)Sc2ccc(OC)cc21 | -14 | 2 | -7 | -3 | -1 | nt | nt | nt | nt
CC(C)(C)OC(=O)NCCCCCNC(=O)c1nc[nH]c1C(=O)NCC(=O)OCc1ccccc1 | 78* | 20 | -8 | 2 | 4 | 38* | 62* | 13* | 13
COC(=O)c1cc2ccccn2c2c(C(=O)OC)c(C(=O)OC)cc1-2 | 62* | 21 | -5 | -1 | -1 | 28* | 49* | 9 | 11
COC(=O)Cn1ccc2cc(S(=O)(=O)N3CCCCC3)ccc21 | -4 | 1 | -7 | 3 | 4 | nt | nt | nt | nt
COc1ccc(CNC(=O)OC23CN(C(=O)OC(C)C)N(C(=O)OC(C)C)CC2(O)CN(S(=O)(=O)c2ccc(C)cc2)C3)cc1OC (stereo not drawn) | 28 | 7 | nt | nt | nt | nt | nt | nt | nt
CCCCOCCCNC(=O)C[C@@H]1C[C@@]2(C(=O)OC)CCCCC=C2N(Cc2ccc3c(c2)OCO3)C1=O | 10 | 8 | nt | nt | nt | nt | nt | nt | nt
CCN(CC)CCN1C(=O)C(O)=C(C(=O)c2cc3ccccc3o2)C1c1cccnc1 (stereo not drawn) | -17 | 11 | 0 | 1 | 3 | nt | nt | nt | nt
COc1ccc(-c2cc3ncnc(Cl)c3s2)cc1 | 0 | 5 | -4 | -2 | -2 | nt | nt | nt | nt
Cc1ccc(CCNC(=O)C2CCCN(c3nc4ccccc4o3)C2)cc1 (stereo not drawn) | 50* | 12 | -4 | -2 | 1 | 23* | 31 | 4 | 1
CC1(C)N=C(SCC(=O)Nc2ccc(Cl)cc2)C(c2ccc(Cl)cc2)=N1 | 68* | 7 | -13 | -1 | 2 | 27* | 48 | 5 | -1
